Compound activity as filed in PubChem BioAssay.
CendR NRP1 mod: alters CendR peptide binding to human NRP-1. O14786. FAM-RPARPAR peptide binding to NRP-1, fluorescence polarization. inhibition, % at 25 µM. hit rate 0.85% among 360,000;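 active = inhibition or corrected inhibition above about 18%, plus a signal ratio from 0.5 to 1.5, limit read from the data, passing the limit was not always enough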
Lipid droplet: modulators of hepatic lipid droplet formation | AID 1656 | inhibition, % at 6.5 µM | hit rate 0.4% among 240,000 | AML12 mouse hepatocytes, oleate lipid droplets, BODIPY imaging;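 active = lipid droplet intensity inhibited by at least 50%, with more than 500 cells counted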
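Assay system: AML12 mouse liver cells | Compound dosing: One dose, 6.5 µM compound | Read-out basis: Droplet intensity reduction, % inhibition | Measured by: Fluorescence imaging, 20x objective, two fields per well | Schedule: Overnight treatment with compound plus oleate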
sPLA2-III inh: Blocks human group III sPLA2 activity; Q9NZ20; AID 743126; hit rate 0.56% among 370,000; inhibition, % at 12.2 µM; QFRET BODIPY PC-A2 liposome hydrolysis, fluorescence;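 active = inhibition above mean plus 3 SD of compounds lying within the high and low control bounds, cut at about 19% in these data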;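 note: 0% = median of test compound wells and 100% = no enzyme DMSO wells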
HTR2A ag: mouse HTR2A agonism via beta-arrestin recruitment; CHO-K1 mHTR2A beta-arrestin complementation, luminescence; percent of 30 µM serotonin response; hit rate 0.66% among 360,000; AID 624169; activation, % at 7.6 µM;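 active = activation above a run cutoff, the mean activation of all tested compounds plus 3 SD, cut at about 14% in these data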;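 note: 0% = plate median of compound wells and 100% = 30 µM serotonin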
Arr AP2 block: human beta-arrestin and AP2 interaction inhibition. FITC-arrestin peptide / GST-AP2 beads, flow cytometry; AP2 beta2 appendage carries R879A mutation. inhibition, % at 10 µM. hit rate 0.31% among 340,000. AID 504490;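 active = inhibition above a set limit, near 3 SD of compounds lacking own fluorescence, cut at about 54% in these data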;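 note: plate controls were DMSO wells for no effect and 5 µM unlabelled arrestin peptide for full effect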
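Material – GST-tagged AP2 beta2-adaptin appendage (R879A) on 4 µm glutathione beads · Probe or stimulus – fluorescein-tagged arrestin peptide at 50 nM final · Timing – 12 min plus 1 h, RT · Detection – bead flow cytometry, FITC channel · Read-out basis – inhibition as reduced fluorescein signal on beads, percent · Medium – PBS plus Tween 20 (0.05%) and BSA (0.1%)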
PfM18AAP inh: blocks P. falciparum M18 aspartyl aminopeptidase; AID 1822; recombinant PfM18AAP, H-Glu-NHMec fluorogenic cleavage; inhibition, % at 7.35 µM; hit rate 1.2% among 290,000;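 active = inhibition above the campaign mean inhibition over all tested compounds plus 3 SD, cut at about 28% in these data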;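 note: 0% = plate median of test compound wells and 100% = 2 mM ZnCl2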
* marks the source's active call; other numbers are inactive results. Compounds with a hit are over-represented: about 3.3% of the library has one in this group of screens.

What do the screens show for `COc1ccc2oc(C(=O)Nc3ccccn3)c(C)c2c1`?
CendR NRP1 mod: -10; Lipid droplet: -3; sPLA2-III inh: -8; HTR2A ag: 0; Arr AP2 block: -8; PfM18AAP inh: -5

Results for O=C(O)C1CC=CCC1C(=O)Nc1cccnc1 (stereo not drawn) ?
CendR NRP1 mod: 18; Lipid droplet: 18; sPLA2-III inh: 2; HTR2A ag: 6; Arr AP2 block: 8; PfM18AAP inh: 4

What do the screens show for `Cc1ccc(C(=O)N/C(=C\c2ccc(-c3ccccc3[N+](=O)[O-])o2)C(=O)NCCCN2CCOCC2)cc1`?
CendR NRP1 mod: 26*; Lipid droplet: -13; sPLA2-III inh: -13; HTR2A ag: 1; Arr AP2 block: -4; PfM18AAP inh: 23

What do the screens show for `S=c1[nH]c(-c2ccccc2)cn1/N=C/c1ccc(Br)cc1`?
CendR NRP1 mod: 0; Lipid droplet: -1; sPLA2-III inh: 0; HTR2A ag: 2; Arr AP2 block: -4; PfM18AAP inh: 19

Results for O=C(N1CCCCCC1)N1CCN(C(=O)N2CCCCC2)CC1 ?
CendR NRP1 mod: 28*; Lipid droplet: 0; sPLA2-III inh: 3; HTR2A ag: -1; Arr AP2 block: -7; PfM18AAP inh: -7

How did COc1ccc(-c2ccc(C(=O)NCc3ccc(N(C)C)cc3)c3occc23)c(C)c1 do in these assays?
CendR NRP1 mod: 2; sPLA2-III inh: 3; HTR2A ag: -6

Results for COCCn1c(-c2ccc(OC)cc2)cnc1SCC(=O)Nc1cccc2ccccc12 ?
CendR NRP1 mod: 26*; Lipid droplet: -12; sPLA2-III inh: -15; HTR2A ag: -2; Arr AP2 block: -33; PfM18AAP inh: 5

Results for Cc1ccc(O)c(CNCCNCc2cc(C)ccc2O)c1 ?
CendR NRP1 mod: 25*; sPLA2-III inh: -14; HTR2A ag: -2; Arr AP2 block: 11

What do the screens show for `Cc1c(C(=O)N(C)Cc2ccccc2)oc2ccc(S(=O)(=O)N3CCCC3)cc12`?
CendR NRP1 mod: 25*; sPLA2-III inh: 3; HTR2A ag: -4; Arr AP2 block: -6; PfM18AAP inh: -5

Results for CC(C)(C)OC(=O)C[C@H]1C/C=C\C[C@H](CC(=O)N(CCO)Cc2ccccc2)C(=O)NCCOC1=O ?
CendR NRP1 mod: 29*; sPLA2-III inh: 2; HTR2A ag: -1

Results for O=C(NCc1cccc(F)c1)c1cccc(OC2CCN(C(=O)C3CC3)CC2)c1 ?
CendR NRP1 mod: 24*; Lipid droplet: -11; sPLA2-III inh: 5; HTR2A ag: 2; Arr AP2 block: -3; PfM18AAP inh: -9

How did CSCCC(NS(=O)(=O)c1ccc2c(c1)OCCO2)C(=O)N(C)Cc1ccc(C)cc1 (stereo not drawn) do in these assays?
CendR NRP1 mod: 37*; Lipid droplet: -28; sPLA2-III inh: -9; HTR2A ag: 0; Arr AP2 block: -9; PfM18AAP inh: 4

What do the screens show for `O=C(Cn1c(-c2ccccc2Cl)nc2ccccc21)Nc1cccc(Cl)c1`?
CendR NRP1 mod: 21*; Lipid droplet: -2; sPLA2-III inh: -5; HTR2A ag: 5; Arr AP2 block: 2; PfM18AAP inh: -9

How did CC(=O)NS(=O)(=O)c1ccc(NC(=O)C(C)NS(=O)(=O)/C=C/c2ccccc2)cc1 (stereo not drawn) do in these assays?
CendR NRP1 mod: 20*; sPLA2-III inh: 3; HTR2A ag: 11; Arr AP2 block: -16

How did COc1ccc(N2C(=O)C(Cl)=C(Nc3ccccc3O)C2=O)cc1 do in these assays?
CendR NRP1 mod: -4; Lipid droplet: -14; sPLA2-III inh: -6; HTR2A ag: -5; Arr AP2 block: 26; PfM18AAP inh: 29*

How did Cc1ccc(C(=O)Nc2ncn[nH]2)cc1 do in these assays?
CendR NRP1 mod: 6; Lipid droplet: -8; sPLA2-III inh: 8; HTR2A ag: -2; Arr AP2 block: -14; PfM18AAP inh: 28

What do the screens show for `CC(=O)N1CCN(c2ccc(S(=O)(=O)N3CCOCC3)cc2[N+](=O)[O-])CC1`?
CendR NRP1 mod: 7; sPLA2-III inh: 8; HTR2A ag: -1; Arr AP2 block: -13

How did C=CCCC1CN(Cc2ccc(OC)cc2)S(=O)(=O)c2c(cccc2N2CCCCC2)O1 (stereo not drawn) do in these assays?
sPLA2-III inh: 16

How did Nc1cc(N)nc(SCC(=O)NCCC2=CCCCC2)n1 do in these assays?
CendR NRP1 mod: 6; sPLA2-III inh: 0; HTR2A ag: -7; Arr AP2 block: 0

Results for O=C(CNc1cc(S(=O)(=O)N2CCOCC2)ccc1NCC1CCCO1)Nc1cccc(F)c1 (stereo not drawn) ?
CendR NRP1 mod: -12; Lipid droplet: -36; sPLA2-III inh: -3; HTR2A ag: -5; Arr AP2 block: 26; PfM18AAP inh: 29*

Results for COc1cc(C2Nc3cccc4cccc(c34)N2)cc(OC)c1OC(C)=O ?
CendR NRP1 mod: 25*; Lipid droplet: -7; sPLA2-III inh: -8; HTR2A ag: 5; Arr AP2 block: 40; PfM18AAP inh: 5

How did C[C@H](NC(=O)c1nc[nH]c1C(=O)NCCCCCNC(=O)OC(C)(C)C)c1ccccc1 do in these assays?
CendR NRP1 mod: 28*; sPLA2-III inh: -7; HTR2A ag: 0; Arr AP2 block: 0

What do the screens show for `CN1CCN(S(=O)(=O)c2ccc(NC(=O)Nc3cccc(Cl)c3)cc2)CC1`?
CendR NRP1 mod: 27*; Lipid droplet: -11; sPLA2-III inh: -34; HTR2A ag: -9; Arr AP2 block: 13; PfM18AAP inh: -3

What do the screens show for `C[C@@H]1C(=O)N(c2ccccc2)[C@@H]1c1ccncc1`?
CendR NRP1 mod: 2; sPLA2-III inh: 1; HTR2A ag: -3; Arr AP2 block: 6

What do the screens show for `CC(Oc1ccc(Cl)cc1Cl)C(=O)Nc1cccnc1` (stereo not drawn)?
CendR NRP1 mod: 26*; Lipid droplet: -6; sPLA2-III inh: 4; HTR2A ag: 0; Arr AP2 block: 10; PfM18AAP inh: -5

What do the screens show for `C/C(=N\S(=O)(=O)c1ccc(C)cc1)Nc1cc(C(C)C)c(O)cc1C`?
CendR NRP1 mod: 18; Lipid droplet: -15; sPLA2-III inh: -22; HTR2A ag: 1; Arr AP2 block: 14; PfM18AAP inh: 29*

Results for O=C(CSc1nccn1Cc1ccc(F)cc1)NC1CCCC1 ?
CendR NRP1 mod: 7; Lipid droplet: -22; sPLA2-III inh: -1; HTR2A ag: 6; Arr AP2 block: 3; PfM18AAP inh: 11
